D1 mod: allosteric modulators of human D1 dopamine receptor | HEK293 D1, CRE-luciferase, dopamine EC30 potentiation; actives deviate in either direction | AID 641 | B-score at 10 µM | 5.9% of 58,000 active;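 active = luminescence count or its row- and column-corrected plate score outside the 99.7% band of the plate's sample wells, on either side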
M1 agonist: agonists of M1 muscarinic receptor; CHO-M1 cells, Fluo-4 calcium fluorescence, agonist mode; active compounds read high; B-score at 10 µM; 3% of 64,000 active; AID 626;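 active = fluorescence rise, raw or as B-score row- and column-corrected plate score, outside the 99.7% band of its plate's samples, either direction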
RORa activator: RORA (human) activation; activation, % at 10 µM; CHO-K1 Gal4-RORA LBD luciferase reporter, luminescence; percent increase over mock-subtracted basal signal; AID 560; P35398; 1.5% of 65,000 active;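 active = activation above the mean of all tested compounds plus 3 SD, cut at about 49% in these data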;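 note: 0% = DMSO-treated RORA cells and 100% = added signal equal to DMSO minus mock-transfected cells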
Target sequence (P35398 whole entry, looked up, the tested form may be a part): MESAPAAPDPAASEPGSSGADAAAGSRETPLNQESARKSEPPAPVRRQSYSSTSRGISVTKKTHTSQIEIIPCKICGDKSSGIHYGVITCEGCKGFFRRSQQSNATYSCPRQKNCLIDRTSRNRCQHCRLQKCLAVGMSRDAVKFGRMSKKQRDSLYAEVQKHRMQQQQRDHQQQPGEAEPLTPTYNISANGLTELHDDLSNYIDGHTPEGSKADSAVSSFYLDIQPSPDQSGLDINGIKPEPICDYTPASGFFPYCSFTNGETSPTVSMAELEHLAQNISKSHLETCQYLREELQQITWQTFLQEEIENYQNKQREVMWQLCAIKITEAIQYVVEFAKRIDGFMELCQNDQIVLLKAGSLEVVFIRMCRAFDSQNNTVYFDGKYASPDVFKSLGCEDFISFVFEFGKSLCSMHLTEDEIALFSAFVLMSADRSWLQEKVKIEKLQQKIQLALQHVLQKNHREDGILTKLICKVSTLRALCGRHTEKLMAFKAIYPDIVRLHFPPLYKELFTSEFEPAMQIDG
SF-1 act: activates the human nuclear receptor SF-1. CHO-K1 Gal4-SF-1 LBD luciferase reporter; % increase over DMSO SF-1-specific signal. 1.9% of 65,000 active. Q13285. AID 522. activation, % at 10 µM;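 active = activation above the mean activation of all tested compounds plus 3 SD, cut at about 50% in these data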
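Assay system – CHO-K1 cells with Gal4–hSF-1 LBD chimera plus Gal4-driven luciferase · Quantity – 4,000 cells per well · Times – compound added 1 h post-seeding, 20 h exposure at 37 °C, 5% CO2 · Measured by – luciferase light emission · Benchmarks – DMSO and mock-transfected background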
HePTP inhibitor: blocks human HePTP tyrosine phosphatase | 0.64% of 110,000 active | recombinant HePTP phosphatase activity, OD absorbance | P35236 | inhibition, % at 20 µM; in the data active = inhibition above about 50%;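 note: plate controls were vehicle for no effect and reference inhibitor for full effect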
M1 antagonist: M1 muscarinic receptor (rat) antagonism. P08482. CHO-M1 cells, Fluo-4 calcium, ACh EC80 antagonist mode; active compounds read low. B-score at 10 µM. 3.4% of 64,000 active. AID 628;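 active = calcium fluorescence response, raw or row-and-column corrected B-score, differing from the plate sample mean either way at a set confidence level, mostly lower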
* hit, by the source's call; nt = no result given. Shown are actives, neighbours in structure and some others; about 8.2% of the full set was active somewhere.

SMILES	D1 mod	M1 agonist	RORa activator	SF-1 act	HePTP inhibitor	M1 antagonist
O=c1[nH]c(=S)[nH]c2sc3c(c12)CCN(Cc1ccccc1)C3	nt	nt	nt	nt	33.3	nt
COCCOC(=O)c1ccc(NC(=O)c2ccc(Cl)cc2)cc1	nt	nt	nt	nt	6.4	nt
Cc1oc2c(CN3CCCC3)c(O)ccc2c(=O)c1-c1ccc(Cl)cc1	nt	-0.86	15.5	1.9	5.8	0.512
CC(Nc1nc(N2CCN(S(C)(=O)=O)CC2)nc2ccccc12)c1ccccc1 (stereo not given)	-2.97*	-0.00262	-14.2	-11.4	nt	-0.155
Cn1c(=O)oc2cc(S(=O)(=O)N3CCCC(C(=O)N4CC=C(c5ccccc5)CC4)C3)ccc21 (stereo not given)	-4.3	3.37*	-20.3	-7.3	6.3	-1.86
COCC(=O)Nc1ccc2ccccc2c1	nt	nt	nt	nt	3.9	nt
Cc1ccc(Nc2nc(=O)c3cccnc3s2)cc1	0.296	0.989	49.6*	53.1*	7.4	1.44
CS(=O)(=O)c1ccc2nc(NC(=O)c3ccco3)sc2c1	nt	-0.418	65.5*	74.4*	-0.8	-0.0403
CC(=O)Nc1cc(-c2nc3cc(Cl)cc(Cl)c3o2)ccc1C	nt	nt	nt	nt	0.8	nt
COc1ccc(OC)c2sc(NC(=O)c3ccc(Br)s3)nc12	-1.15	0.287	-6.4	53.3*	-0.6	0.0566
Cc1ccc(Cn2nnc(C(=O)Nc3cc(C)ccc3C)c2N)cc1	-0.17	0.0638	-14.5	0.3	nt	1.82*
CCc1ccc(C(=O)Nc2nnn(CC)n2)cc1	-4.5*	-0.0377	39.7	41.7	-6.9	-0.297
Cc1ccc(C(=O)C2=C(O)C(=O)N(CCCn3ccnc3)C2c2ccc(OC(C)C)cc2)o1 (stereo not given)	-0.526	-0.233	1.9	16.1	11.4	-0.0988
CCOC(=O)C1=C(C)NC(SCC(=O)Nc2cc(C)on2)=C(C#N)C1c1cccs1 (stereo not given)	-5.28*	-0.306	9.6	26.0	-0.6	0.459
CC(C)NC(=O)CSc1nc2ccccc2n1-c1ccccc1	1.41	0.255	-15.4	10.6	-2.3	0.945*
CCC(C)OC(=O)c1[nH]c2c(c1C)C(=O)CC(c1ccc(N(C)C)cc1)C2 (stereo not given)	-0.731	-0.284	43.9	56.8*	6.6	-0.0147
CCCCCCC(=O)c1c(C)[nH]c(C(=O)OCC)c1C	0.481	-0.434	9.1	52.8*	9.8	-0.574
O=C1c2ccccc2C(=O)N1CCc1ccccn1	0.332	-0.861	11.7	-5.3	2.2	0.00834
CC1CCN(c2ccc(C(=O)NCCc3ccccc3)cn2)CC1	0.00636	0.562	60.2*	28.4	8.2	0.681
CC(C)CCOc1cccc(OCC(=O)NC2CCS(=O)(=O)C2)c1 (stereo not given)	0.0322	-0.756	11.2	10.5	-2.3	0.00569
C=CCn1c(COc2ccccc2)nnc1SCC(=O)C(C)(C)C	0.504	0.0674	14.4	12.6	14.6	0.405
CCSc1nnc(NC(=O)/C=C/c2ccc(C(C)(C)C)cc2)s1	nt	nt	nt	nt	19.4	nt
O=C(Nc1nc(-c2nc3ccccc3s2)cs1)C1CC1	-3.39*	1.26	51.0*	29.0	-5.2	0.205
CN=Cc1cc(-c2ccccc2)sc1O	1.8	-0.0718	26.7	55.6*	-6.4	-0.00844
CC(N=Cc1ccc(O)cc1)C1COc2ccccc2O1 (stereo not given)	nt	nt	nt	nt	-13.7	nt
SMILES	D1 mod	M1 agonist	RORa activator	SF-1 act	HePTP inhibitor	M1 antagonist
O=C(NCc1ccc2c(c1)OCO2)C1CCCN1C(=O)Nc1ccc(F)cc1 (stereo not given)	0.0773	0.3	-7.3	12.4	5.5	0.645
COc1cc2[nH]c(=O)c(C(=O)NCCCN3CCCCC3)c(O)c2cc1OC	-4.33*	0.294	11.0	13.7	4.2	-0.0999
Cc1ccnc(NC(=O)Nc2cccc(F)c2)c1	-5.33*	-1.34	-45.5	-18.2	0.4	-0.168
Cc1cccc(C)c1NC(=O)c1ccc(-n2cnnn2)cc1	-0.96	-0.278	16.5	1.8	3.2	0.109
CC1C(O)=C(c2nc3ccccc3[nH]2)C(=N)N1c1ccccc1 (stereo not given)	-2.81	-0.0898	26.4	54.3*	-6.6	0.0356
O=C(Nc1nc(-c2ccc(Cl)cc2)cs1)C1CC1	nt	nt	nt	nt	-2.1	nt
O=C(Nc1sc2c(c1C(=O)O)CCCC2)c1cccs1	-1.06	0.333	67.1*	53.9*	-0.8	-0.00542
Cc1cn(C(=O)c2cccc(Br)c2)c(C)n1	7.98*	0.132	-17.1	6.3	-3.7	0.309
C=CCOC(=O)c1sc(NC(=O)c2ccco2)nc1C	-2.72	0.494	52.9*	92.6*	-0.3	-0.761
O=C(Nc1nc2ccc(Br)cc2s1)c1cccs1	nt	nt	nt	nt	2.0	nt
O=C1NC(=O)/C(=C/c2ccc(-c3ccc(O)c(C(=O)O)c3)o2)S1	nt	nt	nt	nt	102.4*	nt
COc1nc(-c2ccc(Cl)cc2)ccc1-c1noc(-c2ccco2)n1	-0.104	0.859	-11.9	-14.5	9.5	0.666
COc1ccc(C(=O)OCCN2C(=O)c3ccccc3C2=O)cc1	1.21	1.79	13.3	-2.2	3.3	0.308
COc1ccc(C(=O)CSc2nnc(Cc3ccccc3)o2)cc1	0.256	-0.773	-7.2	15.0	-2.1	0.0454
CCOC(=O)C(=O)Nc1ccc(N(C)C)cc1	nt	nt	nt	nt	-10.6	nt
CC(C)c1ccc(-c2nnn(CCC(=O)O)n2)cc1	-3.59*	-0.286	-11.3	-1.3	9.5	-0.0965
O=C(Nc1nccs1)c1sc2ccccc2c1Cl	nt	nt	nt	nt	81.9*	nt
O=C1/C(=C/c2ccc(Br)o2)SC(=S)N1Cc1ccccc1	nt	nt	nt	nt	56.0*	nt
O=C(CN1C(=O)CSc2ccccc21)NC1CCCC1	0.252	0.588	-9.8	-1.3	3.8	-0.0316
CC(C)(C)C1(C)OC(O)(C(F)(F)C(F)F)CC1=O (stereo not given)	nt	nt	nt	nt	103.9*	nt
CCn1c(SCC(=O)Nc2ccc(S(=O)(=O)Nc3ccccn3)cc2)nnc1-c1ccncc1	0.9	-0.374	15.1	-7.3	8.7	0.395
CC(=O)Nc1ccc(NS(=O)(=O)c2ccc(C(C)(C)C)cc2)cc1	nt	nt	nt	nt	96.0*	nt
O=C(CN1CCCCC1)Nc1ccc(F)c(Cl)c1	-0.0147	-1.12	-22.4	-7.4	-1.7	0.999
O=C(COc1ccc2cc(Br)ccc2c1Br)NCc1ccccc1	nt	nt	nt	nt	-9.9	nt
CCCn1nnc(NC(=O)c2cc3ccccc3o2)n1	-2.41	-0.62	49.4*	19.6	9.8	-0.0347
SMILES	D1 mod	M1 agonist	RORa activator	SF-1 act	HePTP inhibitor	M1 antagonist
O=c1c2c(nc3cc(-c4ccc(Cl)cc4)[nH]n13)CCS2	nt	nt	nt	nt	95.7*	nt
O=C(Nc1ccc(Cl)c(-c2nc3ccccc3s2)c1)c1cccs1	nt	nt	nt	nt	6.7	nt
Cc1ccc(Cl)c(OCCCCN2CCOCC2)c1	nt	nt	nt	nt	8.5	nt
O=C(NC(=S)Nc1ccccc1)C12CC3CC(CC(C3)C1)C2	nt	nt	nt	nt	13.8	nt
Cc1cc(N2CCN(C(c3ccccc3)c3ccc(Cl)cc3)CC2)n2ncnc2n1 (stereo not given)	0.238	0.153	-9.9	21.6	-3.8	-0.489
Cc1noc(C)c1S(=O)(=O)N1CCC(C(=O)N2CCC(C)CC2)CC1	1.11	nt	11.8	-0.4	-8.8	nt
COc1ccccc1N1CCN(C(=O)CSc2ccc3c(C)cc(C)nc3n2)CC1	-0.357	-0.928	20.0	-4.2	0.6	0.76

Screens as filed in PubChem BioAssay.
